# Tests used:
# [1] = system: Human immunodeficiency virus 1; test: Antiviral activity against HIV1 3B infected human MT2 cells assessed as cytoprotection after 5 days by MTT colorimetric method; assay type: functional, organism-based; conditions: Human immunodeficiency virus 1, 3B, MT2, 120 h
# In short: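 MT-2 human T-cells plated with a range of β-peptide concentrations and cultured with wild-type HIV-1 IIIB for 5 days. Live cells measured by MTT reduction to formazan, read at 595 nm. EC50 is the peptide concentration giving 50% survival of infected cells. Triplicate samples at each concentration.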
# [2] = Binding affinity to HIV1 gp41-GCN4-pIQI fusion protein IQN17; set-up: species or system Human immunodeficiency virus 1
# In short: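 β-peptides labeled at the N-terminus with fluorescein-hexanoic acid NHS ester and tested in a direct fluorescence polarization assay against IQN17. IQN17 is a trimeric fusion of 17 gp41 N-terminal residues with a 29-residue isoleucine zipper. KD is taken at 50% binding of IQN17. Binding curves run in triplicate.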
# [3] = Cytotoxicity against human MT2 cells by MTT colorimetric method; assay type: cell-based
# In short: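 Uninfected MT-2 cells cultured with a range of β-peptide concentrations, without virus. Viability read by MTT colorimetric assay. CC50 is the concentration giving 50% inhibition of MT-2 cell growth. Triplicate samples at each concentration.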
# [4] = Selectivity ratio of CC50 for human MT2 cells to EC50 for HIV1 3B infected human MT2 cells; assay type: ADME, cell-based; conditions: for selectivity ratio: MT2 cells and HIV1 3B infected MT2 cells, read-out: Ratio CC50/EC50
# In short: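 Ratio of CC50 to EC50. CC50 comes from MTT viability of uninfected MT-2 cells given peptide alone. EC50 comes from MTT survival of MT-2 cells infected with HIV-1 IIIB after 5 days. Both curves used triplicate samples.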
Molecule,Kd [2] [µM],EC50 [1] [µM],CC50 [3] [µM],Ratio CC50/EC50 ([4]; mt2),selectivity ratio [4]
enfuvirtide,,0.0375,,,
CC[C@@](C)(CC(=O)N[C@H](CC(=O)O)CC(=O)NC(C)(C)CC(=O)NC(CC(=O)N[C@@H](CCN)CC(=O)NC(C)(C)CC(=O)N[C@H](CC(=O)NC(CC(=O)O)CC(=O)O)Cc1c[nH]c2ccccc12)Cc1cccc(F)c1)NC(=O)CC(C)(C)NC(=O)C[C@@H](N)CCN (stereo partly specified),15.7,18,50,,
CC[C@@](C)(CC(=O)N[C@H](CC(=O)O)CC(=O)NC(C)(C)CC(=O)NC(CC(=O)N[C@@H](CCN)CC(=O)NC(C)(C)CC(=O)N[C@H](CC(=O)NC(CC(=O)O)CC(=O)O)Cc1c[nH]c2ccccc12)Cc1ccc(I)cc1)NC(=O)CC(C)(C)NC(=O)C[C@@H](N)CCN (stereo partly specified),14.1,8.9,23,,
CC[C@@](C)(CC(=O)N[C@H](CC(=O)O)CC(=O)NC(C)(C)CC(=O)NC(CC(=O)N[C@@H](CCN)CC(=O)NC(C)(C)CC(=O)N[C@H](CC(=O)NC(CC(=O)O)CC(=O)O)Cc1c[nH]c2ccccc12)Cc1cccnc1)NC(=O)CC(C)(C)NC(=O)C[C@@H](N)CCN (stereo partly specified),104,> 250,> 250,Not Active,
CC[C@@](C)(CC(=O)N[C@H](CC(=O)O)CC(=O)NC(C)(C)CC(=O)N[C@@H](CC(=O)N[C@@H](CCN)CC(=O)NC(C)(C)CC(=O)N[C@H](CC(=O)NC(CC(=O)O)CC(=O)O)Cc1c[nH]c2ccccc12)Cc1c[nH]c2ccccc12)NC(=O)CC(C)(C)NC(=O)C[C@@H](N)CCN,16.5,56,100,,1.8

# Continued, in another order:
Kd [2] [µM],Molecule,EC50 [1] [µM],CC50 [3] [µM],Ratio CC50/EC50 ([4]; mt2),selectivity ratio [4]
13.3,CC[C@@](C)(CC(=O)N[C@H](CC(=O)O)CC(=O)NC(C)(C)CC(=O)NC(CC(=O)N[C@@H](CCN)CC(=O)NC(C)(C)CC(=O)N[C@H](CC(=O)NC(CC(=O)O)CC(=O)O)Cc1c[nH]c2ccccc12)Cc1ccccc1Cl)NC(=O)CC(C)(C)NC(=O)C[C@@H](N)CCN (stereo partly specified),8.8,31,,3.5
10.2,CC[C@@](C)(CC(=O)N[C@H](CC(=O)O)CC(=O)NC(C)(C)CC(=O)NC(CC(=O)N[C@@H](CCN)CC(=O)NC(C)(C)CC(=O)N[C@H](CC(=O)NC(CC(=O)O)CC(=O)O)Cc1c[nH]c2ccccc12)Cc1cccc(C(F)(F)F)c1)NC(=O)CC(C)(C)NC(=O)C[C@@H](N)CCN (stereo partly specified),19,150,,7.9
12.2,CC[C@@](C)(CC(=O)N[C@H](CC(=O)O)CC(=O)NC(C)(C)CC(=O)NC(CC(=O)N[C@@H](CCN)CC(=O)NC(C)(C)CC(=O)N[C@H](CC(=O)NC(CC(=O)O)CC(=O)O)Cc1c[nH]c2ccccc12)Cc1ccc2ccccc2c1)NC(=O)CC(C)(C)NC(=O)C[C@@H](N)CCN (stereo partly specified),8.2,23,,
